# Data published in ChEMBL document CHEMBL4041526, “Discovery of 2H-Chromen-2-one Derivatives as G Protein-Coupled Receptor-35 Agonists” (J Med Chem, 2017).
# The source made the active and inactive calls. The rule behind the calls is not given here.
# Target: T1, G-protein coupled receptor 35 (Homo sapiens, UniProt Q9HC97)
# Test: Agonist activity at GPR35 in human HT-29 cells by DMR assay
# Format: cell-based
# Conditions: read-out: EC50
# Method in brief: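 HT-29 cells with endogenous GPR35, grown in McCoy's 5A with 10% FBS at 37 °C/5% CO2, seeded overnight to a confluent monolayer on resonant waveguide grating biosensor plates. Cells were washed, kept in HBSS for 1 h in the reader, and given a 2 min baseline before compound addition. Mean ± sd, two independent runs × four replicates (n=8).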
# T1 sequence (Q9HC97 whole entry): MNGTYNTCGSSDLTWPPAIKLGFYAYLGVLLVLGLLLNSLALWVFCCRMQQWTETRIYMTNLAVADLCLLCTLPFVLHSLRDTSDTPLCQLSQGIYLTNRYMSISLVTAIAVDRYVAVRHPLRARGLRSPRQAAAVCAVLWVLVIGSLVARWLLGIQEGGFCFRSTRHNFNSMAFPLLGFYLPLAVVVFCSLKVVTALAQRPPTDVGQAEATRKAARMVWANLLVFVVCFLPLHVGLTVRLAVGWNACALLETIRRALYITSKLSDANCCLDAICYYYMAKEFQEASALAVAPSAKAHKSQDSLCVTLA
row,EC50,Structure (SMILES)
1,2020 nM,O=C(O)c1cc2cc(Cl)cc(Cl)c2oc1=O
2,150 nM,O=C(O)c1cc2cc(Br)c(O)c(Br)c2oc1=O
3,2330 nM,N#Cc1cc2cc(Br)c(O)c(Br)c2oc1=O
4,2910 nM,COc1c(Br)cc2cc(C#N)c(=O)oc2c1[N+](=O)[O-]
5,4270 nM,O=C(O)c1cc2cc(Br)cc([N+](=O)[O-])c2oc1=O
6,9270 nM,N#Cc1cc2cc(Br)c(O)cc2oc1=O
7,330 nM,O=c1oc2c([N+](=O)[O-])cc(Br)cc2cc1-c1nnn[nH]1
8,68 nM,O=c1oc2c(Br)c(O)c(Br)cc2cc1-c1nnn[nH]1
9,1410 nM,COc1c(Br)cc2cc(-c3nnn[nH]3)c(=O)oc2c1Br
10,13500 nM,O=C(O)c1cc2cc(Cl)ccc2oc1=O
11,1750 nM,O=C(O)c1cc2cc(Br)cc(Br)c2oc1=O
12,92300 nM,O=C(O)c1cc2ccccc2oc1=O [COUMARIN-3-CARBOXYLIC ACID]
13,700 nM,N#Cc1cc2cc(Br)cc([N+](=O)[O-])c2oc1=O
14,10800 nM,O=C(O)c1cc2cc(Br)ccc2oc1=O
15,930 nM,O=c1oc2c(Br)cc(Br)cc2cc1-c1nnn[nH]1
16,8220 nM,COc1c(Br)cc2cc(C#N)c(=O)oc2c1Br

# Same assay, conditions: read-out: pEC50 (converted)
row,EC50,Structure (SMILES)
1,66.7 nM,O=c1oc2c(Br)c(O)c(Br)cc2cc1-c1nnn[nH]1

# Target: T1, G-protein coupled receptor 35
# Test: Agonist activity at GPR35 in human HT-29 cells assessed as induction of cell desensitization to 1 uM zaprinast preincubated for 1 hr followed by zaprinast stimulation measured after 8 minutes by DMR assay
# Format: cell-based
# Conditions: not given
# Method in brief: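 Desensitization format in HT-29 cells on resonant waveguide grating biosensor plates, held in HBSS. […] Mean ± sd, two independent measurements, each with four replicates (n=8).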
row,Structure (SMILES),IC50
1,O=C(O)c1cc2cc(Cl)cc(Cl)c2oc1=O,2300 nM
2,O=C(O)c1cc2cc(Br)c(O)c(Br)c2oc1=O,56 nM
3,N#Cc1cc2cc(Br)c(O)c(Br)c2oc1=O,2890 nM
4,COc1c(Br)cc2cc(C#N)c(=O)oc2c1[N+](=O)[O-],1690 nM
5,O=C(O)c1cc2cc(Br)cc([N+](=O)[O-])c2oc1=O,3750 nM
6,N#Cc1cc2cc(Br)c(O)cc2oc1=O,9330 nM
7,O=c1oc2c([N+](=O)[O-])cc(Br)cc2cc1-c1nnn[nH]1,330 nM
8,O=c1oc2c(Br)c(O)c(Br)cc2cc1-c1nnn[nH]1,23 nM
9,COc1c(Br)cc2cc(-c3nnn[nH]3)c(=O)oc2c1Br,460 nM
10,O=C(O)c1cc2cc(Cl)ccc2oc1=O,13200 nM
11,O=C(O)c1cc2cc(Br)cc(Br)c2oc1=O,1080 nM
12,O=C(O)c1cc2ccccc2oc1=O [COUMARIN-3-CARBOXYLIC ACID],100000 nM
13,N#Cc1cc2cc(Br)cc([N+](=O)[O-])c2oc1=O,650 nM
14,O=C(O)c1cc2cc(Br)ccc2oc1=O,11300 nM
15,O=c1oc2c(Br)cc(Br)cc2cc1-c1nnn[nH]1,380 nM
16,COc1c(Br)cc2cc(C#N)c(=O)oc2c1Br,590 nM

# Target: T1, G-protein coupled receptor 35
# Test: Agonist activity at GPR35 in human HT-29 cells in presence of antagonist ML-145 by DMR assay
# Format: cell-based
# Conditions: not given
# Method in brief: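 HT-29 DMR antagonist format: ML-145 was titrated against the coumarin agonist, each agonist given at its EC80–EC100 dose. Cells were kept in HBSS and equilibrated 1 h in the reader. IC50 was calculated from the DMR amplitude at 8 min post-stimulation. Mean ± sd, two independent measurements × four replicates (n=8).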
row,Activity,Structure (SMILES)
1,inactive,O=C(O)c1cc2cc(Cl)cc(Cl)c2oc1=O
2,inactive,O=C(O)c1cc2cc(Br)c(O)c(Br)c2oc1=O
3,inactive,N#Cc1cc2cc(Br)c(O)c(Br)c2oc1=O
4,inactive,COc1c(Br)cc2cc(C#N)c(=O)oc2c1[N+](=O)[O-]
5,inactive,O=C(O)c1cc2cc(Br)cc([N+](=O)[O-])c2oc1=O
6,inactive,N#Cc1cc2cc(Br)c(O)cc2oc1=O
7,inactive,O=c1oc2c([N+](=O)[O-])cc(Br)cc2cc1-c1nnn[nH]1
8,inactive,O=c1oc2c(Br)c(O)c(Br)cc2cc1-c1nnn[nH]1
9,inactive,COc1c(Br)cc2cc(-c3nnn[nH]3)c(=O)oc2c1Br
10,inactive,O=C(O)c1cc2cc(Cl)ccc2oc1=O
11,inactive,O=C(O)c1cc2cc(Br)cc(Br)c2oc1=O
12,inactive,O=C(O)c1cc2ccccc2oc1=O [COUMARIN-3-CARBOXYLIC ACID]
13,inactive,N#Cc1cc2cc(Br)cc([N+](=O)[O-])c2oc1=O
14,inactive,O=C(O)c1cc2cc(Br)ccc2oc1=O
15,inactive,O=c1oc2c(Br)cc(Br)cc2cc1-c1nnn[nH]1
16,inactive,COc1c(Br)cc2cc(C#N)c(=O)oc2c1Br

# Target: T1, G-protein coupled receptor 35
# Test: Agonist activity at TEV protease cleavage site linked GAL4-VP16-fused GPR35 in human Tango GPR35-bla U2OS cells assessed as induction of TEV protease-tagged beta-arrestin recruitment incubated for 5 hrs by beta-lactamase reporter gene assay
# Conditions: not given
row,EC50,Structure (SMILES)
1,3630 nM,O=C(O)c1cc2cc(Br)c(O)c(Br)c2oc1=O
2,1540 nM,O=c1oc2c(Br)c(O)c(Br)cc2cc1-c1nnn[nH]1
3,14100 nM,COc1c(Br)cc2cc(-c3nnn[nH]3)c(=O)oc2c1Br
4,7050 nM,O=c1oc2c(Br)cc(Br)cc2cc1-c1nnn[nH]1

# Target: T1, G-protein coupled receptor 35
# Test: Agonist activity at TEV protease cleavage site linked GAL4-VP16-fused GPR35 in human Tango GPR35-bla U2OS cells assessed as induction of TEV protease-tagged beta-arrestin recruitment incubated for 5 hrs by beta-lactamase reporter gene assay relative to zaprinast
# Conditions: not given
row,Efficacy,Structure (SMILES)
1,168%,O=C(O)c1cc2cc(Br)c(O)c(Br)c2oc1=O
2,126%,O=c1oc2c(Br)c(O)c(Br)cc2cc1-c1nnn[nH]1
3,86.4%,COc1c(Br)cc2cc(-c3nnn[nH]3)c(=O)oc2c1Br
4,100%,CCCOc1ccccc1-c1nc2[nH]nnc2c(=O)[nH]1
5,81.3%,O=c1oc2c(Br)cc(Br)cc2cc1-c1nnn[nH]1
